Laboratory results reported in ChEMBL document CHEMBL1140159, “Gedunin, a novel hsp90 inhibitor: semisynthesis of derivatives and preliminary structure-activity relationships” (J Med Chem, 2008).

Tests used:
MCF7 = test: Antiproliferative activity against human MCF7 cells after 72 hrs; type: functional, cell-based; conditions: MCF7, 72 h
In short: (§1)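 Cells were grown in a 1:1 Advanced DMEM/F12 mix with nonessential amino acids, 2 mM L-glutamine, penicillin/streptomycin and 10% FBS at 37 °C and 5% CO₂. They were seeded at 2000/well and left to attach overnight, then dosed over a concentration range (1% DMSO final) for 72 h. Viable cells were read by MTS/PMS, normalised to 1% DMSO controls (100%), and IC50 was taken from a nonlinear dose–response fit; three experiments, each in triplicate.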

SK-BR-3 = test: Antiproliferative activity against human SKBr3 cells after 72 hrs; type: functional, cell-based; conditions: SK-BR-3, 72 h; in short: as §1

| SMILES | IC50 (MCF7) [µM] | IC50 (SK-BR-3) [µM] |
| --- | --- | --- |
| CC(=O)OC1C=C[C@]2(C)[C@H]3CC[C@@]4(C)C(c5ccoc5)OC(=O)[C@H]5O[C@]54[C@]3(C)[C@H](OC(C)=O)C[C@H]2C1(C)C (single isomer, unassigned) | > 100 | > 100 |
| CC(=O)O[C@@H]1C[C@H]2C(C)(C)C(=O)C(O)C(O)[C@]2(C)[C@H]2CC[C@@]3(C)[C@@H](c4ccoc4)OC(=O)[C@H]4O[C@]43[C@@]21C (some centres not stated) | > 100 | > 100 |
| CCO[C@@H]1C[C@H]2C(C)(C)C(=O)C=C[C@]2(C)[C@H]2CC[C@@]3(C)[C@@H](c4ccoc4)OC(=O)[C@H]4O[C@]43[C@@]21C | 14.8 | 12.1 |
| CCCO[C@@H]1C[C@H]2C(C)(C)C(=O)C=C[C@]2(C)[C@H]2CC[C@@]3(C)[C@@H](c4ccoc4)OC(=O)[C@H]4O[C@]43[C@@]21C | 37.3 | 18.1 |
| CC(=O)O[C@@H]1C[C@H]2C(C)(C)C(O)C=C[C@]2(C)[C@H]2CC[C@@]3(C)C(c4ccoc4)OC(=O)[C@H]4O[C@]43[C@@]21C (single isomer, unassigned) | 54.3 | 47.7 |
| CC(=O)O[C@@H]1C[C@H]2C(C)(C)C(=O)C=C[C@]2(C)[C@H]2CC[C@@]3(C)[C@H](c4ccoc4)OC(=O)[C@H]4O[C@]43[C@@]21C [GEDUNIN] | 8.84 | 3.22 |
| CCC(=O)O[C@@H]1C[C@H]2C(C)(C)C(=O)C=C[C@]2(C)[C@H]2CC[C@@]3(C)[C@@H](c4ccoc4)OC(=O)[C@H]4O[C@]43[C@@]21C | > 100 | > 100 |
| CC1(C)C(=O)C=C[C@]2(C)[C@H]3CC[C@@]4(C)[C@H](c5ccoc5)OC(=O)[C@H]5O[C@]54[C@]3(C)[C@H](O)C[C@@H]12 [DEACETYLGEDUNIN] | 29 | 21.1 |
| CC1(C)C(=O)C=C[C@]2(C)[C@H]3CC[C@@]4(C)[C@@H](c5ccoc5)OC(=O)[C@H]5O[C@]54[C@]3(C)C(=O)C[C@@H]12 | 10.9 | 4.49 |
| CC(=O)O[C@@H]1C[C@H]2C(C)(C)/C(=N/O)C=C[C@]2(C)[C@H]2CC[C@@]3(C)[C@@H](c4ccoc4)O/C(=N\O)[C@H]4O[C@]43[C@@]21C | 33.2 | 26.5 |
| CO/N=C1\C=C[C@]2(C)[C@H]3CC[C@@]4(C)[C@@H](c5ccoc5)OC(=O)[C@H]5O[C@]54[C@]3(C)[C@H](OC(C)=O)C[C@H]2C1(C)C | > 100 | > 100 |
| CO[C@@H]1C[C@H]2C(C)(C)C(=O)C=C[C@]2(C)[C@H]2CC[C@@]3(C)[C@@H](c4ccoc4)OC(=O)[C@H]4O[C@]43[C@@]21C | 38.9 | 13 |
| CC1(C)C(=O)C=C[C@]2(C)[C@H]3CC[C@@]4(C)[C@@H](c5ccoc5)OC(=O)[C@H]5O[C@]54[C@]3(C)[C@H](OCc3ccccc3)C[C@@H]12 | > 100 | > 100 |
| CC1(C)C(=O)C=C[C@]2(C)[C@H]3CC[C@@]4(C)[C@@H](c5ccoc5)OC(=O)[C@H]5O[C@]54[C@]3(C)[C@H](OC(N)=O)C[C@@H]12 | 9.79 | 7.05 |
| CC(=O)O[C@@H]1C[C@H]2C(C)(C)C(=O)CC[C@]2(C)[C@H]2CC[C@@]3(C)[C@@H](c4ccoc4)OC(=O)[C@H]4O[C@]43[C@@]21C | > 100 | > 100 |
| CC(=O)O[C@@H]1C[C@H]2C(C)(C)C(O)C=C[C@]2(C)[C@H]2CC[C@@]3(C)C(c4ccoc4)OC(O)[C@H]4O[C@]43[C@@]21C (single isomer, unassigned) | 47.7 | 82.4 |
| CC(=O)O[C@@H]1C[C@H]2C(C)(C)C(=O)C3OC(C)(C)OC3[C@]2(C)[C@H]2CC[C@@]3(C)C(c4ccoc4)OC(=O)[C@H]4O[C@]43[C@@]21C (single isomer, unassigned) | > 100 | > 100 |
| CC(=O)O[C@@H]1C[C@H]2C(C)(C)C(O)CC[C@]2(C)[C@H]2CC[C@@]3(C)[C@@H](c4ccoc4)OC(O)[C@H]4O[C@]43[C@@]21C (some centres not stated) | > 100 | > 100 |
| CC(=O)O[C@@H]1C[C@H]2C(C)(C)/C(=N/OCc3ccccc3)C=C[C@]2(C)[C@H]2CC[C@@]3(C)[C@@H](c4ccoc4)OC(=O)[C@H]4O[C@]43[C@@]21C | > 100 | > 100 |
| CC1(C)C(=O)[C@H]2O[C@H]2[C@]2(C)[C@H]3CC[C@@]4(C)C(c5ccoc5)OC(=O)[C@H]5O[C@]54[C@]3(C)[C@H](O)C[C@@H]12 (single isomer, unassigned) | > 100 | > 100 |
| CCO/N=C1\C=C[C@]2(C)[C@H]3CC[C@@]4(C)[C@@H](c5ccoc5)OC(=O)[C@H]5O[C@]54[C@]3(C)[C@H](OC(C)=O)C[C@H]2C1(C)C | > 100 | > 100 |
